Data reported in ChEMBL document CHEMBL3352266.
pIC50: −log10 of the molar value. The source made the active and inactive calls. No cut-off for these calls is given here.

Assays:
Myeloperoxidase = target: T1, Myeloperoxidase (Homo sapiens, UniProt P05164); test: Inhibition of myeloperoxidase (unknown origin) assessed as reduction in enzymatic hypochlorous acid production by spectrophotometry based taurine chlorination assay; type: single protein
T1 sequence (P05164 whole entry): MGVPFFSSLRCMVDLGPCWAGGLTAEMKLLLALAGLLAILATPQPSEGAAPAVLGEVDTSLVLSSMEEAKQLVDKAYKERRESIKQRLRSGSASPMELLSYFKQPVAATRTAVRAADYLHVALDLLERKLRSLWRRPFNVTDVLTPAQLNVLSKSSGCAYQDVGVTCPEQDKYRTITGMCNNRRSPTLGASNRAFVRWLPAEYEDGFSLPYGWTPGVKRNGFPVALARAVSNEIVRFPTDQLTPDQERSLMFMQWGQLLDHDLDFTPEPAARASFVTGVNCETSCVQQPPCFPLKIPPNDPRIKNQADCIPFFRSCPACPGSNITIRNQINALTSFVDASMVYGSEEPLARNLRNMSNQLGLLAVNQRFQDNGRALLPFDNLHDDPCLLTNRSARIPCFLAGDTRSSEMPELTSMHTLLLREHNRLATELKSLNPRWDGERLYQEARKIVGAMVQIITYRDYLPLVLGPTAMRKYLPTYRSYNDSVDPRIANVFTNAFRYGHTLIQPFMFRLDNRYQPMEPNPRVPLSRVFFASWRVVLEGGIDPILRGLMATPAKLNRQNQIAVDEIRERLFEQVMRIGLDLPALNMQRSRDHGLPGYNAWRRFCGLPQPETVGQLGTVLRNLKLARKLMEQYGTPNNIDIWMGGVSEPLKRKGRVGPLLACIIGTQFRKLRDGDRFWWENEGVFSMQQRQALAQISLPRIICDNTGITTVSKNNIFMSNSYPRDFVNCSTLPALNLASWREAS
Summary of the method: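 Started with 40 μM H2O2 and stopped after 5 min with catalase. Developed with an equal volume of 500 uM TMB and 100 μM NaI in 300 mM acetate, pH 5.4. Absorbance read at 650 nm. IC50 given as mean of ≥3 trials ± SD.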

[1] = target: T2, Myeloperoxidase (Homo sapiens) (UniProt P05164); test: Inhibition of myeloperoxidase (unknown origin) assessed as reduction in H2O2 consumption by H2O2-specific electrode based assay
T2 sequence (whole entry): T1 sequence (P05164 whole entry)
Summary of the method: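 An H2O2-specific electrode sat in a continuously stirred vessel holding 30 μM H2O2, 154 mM NaCl and varied inhibitor concentrations in 10 mM phosphate buffer, pH 7.4. H2O2 concentration was followed in real time to derive IC50.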

Q: How did the pIC50 (Myeloperoxidase) turn out when `CC1(C)COc2c3ccccc3nn21` was run?
A: Its pIC50 is 5.99.

Q: `CC(=O)OCC(C)n1[nH]c2ccccc2c1=O` (configuration not stated) was tested. Which pIC50 (Myeloperoxidase) did it give?
A: Its pIC50 is 5.67.

Q: How did the pIC50 (Myeloperoxidase) turn out when `COCCOc1c2ccccc2nn1C(C)C` was run?
A: The pIC50 was 5.85.

Q: How did the pIC50 (Myeloperoxidase) turn out when `COc1c2ccccc2nn1CCCCCO` was run?
A: Its pIC50 is 5.81.

Q: `C#Cc1ccc(-n2nc3ccccc3c2OC)cc1` was tested. Which pIC50 (Myeloperoxidase) did it give?
A: Its pIC50 is 5.96.

Q: How did the pIC50 (Myeloperoxidase) turn out when `O=c1c2ccccc2[nH]n1CCO` was run?
A: Its pIC50 is 5.61.

Q: How did the pIC50 (Myeloperoxidase) turn out when `c1c2c(cc3c4n(nc13)CCS4)OCO2` was run?
A: The pIC50 was 7.06.

Q: And the inhibition [1]?
A: Its inhibition is “Active”.

Q: `O=c1c2ccccc2[nH]n1CCCO` was tested. Which pIC50 (Myeloperoxidase) did it give?
A: The pIC50 was 5.71.

Q: How did the pIC50 (Myeloperoxidase) turn out when `CCCCCCCCn1nc2ccccc2c1OC` was run?
A: The pIC50 was under 5.00.

Q: How did the pIC50 (Myeloperoxidase) turn out when `COc1c2ccccc2nn1-c1ccccc1` was run?
A: The pIC50 was 5.69.

Q: With `c1ccc2c3n(nc2c1)CCCS3` as the compound, how does the pIC50 (Myeloperoxidase) read?
A: The pIC50 was 6.67.

Q: What about the inhibition [1] of the same compound?
A: The inhibition was “Active”.

Q: How did the pIC50 (Myeloperoxidase) turn out when `COc1c2ccccc2nn1-c1cccc(I)c1` was run?
A: The pIC50 was 5.78.

Q: With `COc1c2ccccc2nn1CCCCO` as the compound, how does the pIC50 (Myeloperoxidase) read?
A: The pIC50 was 5.75.

Q: How did the pIC50 (Myeloperoxidase) turn out when `CC(=O)OCC(C)n1c(=O)c2ccccc2n1C(C)=O` (configuration not stated) was run?
A: Its pIC50 is under 5.00.

Q: With `CC(=O)n1c2ccccc2c(=O)n1C(C)C` as the compound, how does the pIC50 (Myeloperoxidase) read?
A: Its pIC50 is under 5.00.

Q: How did the pIC50 (Myeloperoxidase) turn out when `c1ccc2c3n(nc2c1)CCS3` was run?
A: Its pIC50 is 7.03.

Q: What about the inhibition [1] of the same compound?
A: Its inhibition is “Active”.

Q: `CC(C)n1c(=O)c2ccccc2n1S(C)(=O)=O` was tested. Which pIC50 (Myeloperoxidase) did it give?
A: Its pIC50 is under 5.00.

Q: Which results are given for `CC1COc2c3ccccc3nn21` (configuration not stated)?
A: pIC50 (Myeloperoxidase): 6.05; inhibition [1]: Active

Q: With `CCCCCCCCn1nc2ccccc2c1OCC` as the compound, how does the pIC50 (Myeloperoxidase) read?
A: Its pIC50 is under 5.00.

Q: How did the pIC50 (Myeloperoxidase) turn out when `COc1c2ccccc2nn1-c1cccc(Cl)c1` was run?
A: The pIC50 was 5.32.

Q: How did the pIC50 (Myeloperoxidase) turn out when `CC(C)n1[nH]c2ccccc2c1=O` was run?
A: Its pIC50 is 6.18.

Q: And the inhibition [1]?
A: The inhibition was “Active”.

Q: How did the pIC50 (Myeloperoxidase) turn out when `CC(CBr)n1c(=O)c2ccccc2n1CC(=O)N1CCOCC1` (configuration not stated) was run?
A: The pIC50 was under 5.00.

Q: How did the pIC50 (Myeloperoxidase) turn out when `c1c2c(cc3c4n(nc13)CCCS4)OCO2` was run?
A: Its pIC50 is 6.85.

Q: And the inhibition [1]?
A: Its inhibition is “Active”.

Q: How did the pIC50 (Myeloperoxidase) turn out when `CCCCCn1nc2ccccc2c1OC` was run?
A: Its pIC50 is 5.41.

Q: With `COc1c2ccccc2nn1-c1ccc(I)cc1` as the compound, how does the pIC50 (Myeloperoxidase) read?
A: The pIC50 was 5.70.

Q: `CC(CCl)n1c(=O)c2ccccc2n1S(C)(=O)=O` (configuration not stated) was tested. Which pIC50 (Myeloperoxidase) did it give?
A: The pIC50 was under 5.00.

Q: With `CC(C)n1c(=O)c2ccccc2n1CC(=O)N1CCOCC1` as the compound, how does the pIC50 (Myeloperoxidase) read?
A: Its pIC50 is under 5.00.

Q: With `COc1c2ccccc2nn1C(C)C` as the compound, how does the pIC50 (Myeloperoxidase) read?
A: Its pIC50 is 6.15.

Q: And the inhibition [1]?
A: Its inhibition is “Active”.

Q: With `CCCCn1[nH]c2ccccc2c1=O` as the compound, how does the pIC50 (Myeloperoxidase) read?
A: The pIC50 was 6.10.

Q: And the inhibition [1]?
A: Its inhibition is “Active”.

Q: How did the pIC50 (Myeloperoxidase) turn out when `COc1c2cc3c(cc2nn1C(C)C)OCO3` was run?
A: The pIC50 was 6.15.

Q: And the inhibition [1]?
A: Its inhibition is “Active”.

Q: What does the source list for `c1c2c(cc3c4n(nc13)CCCO4)OCO2`?
A: pIC50 (Myeloperoxidase): 6.39; inhibition [1]: Active

Q: Which results are given for `CCOc1c2ccccc2nn1C(C)C`?
A: pIC50 (Myeloperoxidase): 6.14; inhibition [1]: Active

Q: `CCCCn1nc2ccccc2c1OC` was tested. Which pIC50 (Myeloperoxidase) did it give?
A: Its pIC50 is 6.04.

Q: And the inhibition [1]?
A: Its inhibition is “Active”.

Q: With `CCCCn1nc2ccccc2c1OCC` as the compound, how does the pIC50 (Myeloperoxidase) read?
A: Its pIC50 is 6.09.

Q: What about the inhibition [1] of the same compound?
A: Its inhibition is “Active”.

Q: With `COCCn1nc2ccccc2c1OC` as the compound, how does the pIC50 (Myeloperoxidase) read?
A: Its pIC50 is 5.97.

Q: `c1ccc2c3n(nc2c1)CCCO3` was tested. Which pIC50 (Myeloperoxidase) did it give?
A: The pIC50 was 6.44.

Q: And the inhibition [1]?
A: Its inhibition is “Active”.

Q: With `CCCCCCCCn1[nH]c2ccccc2c1=O` as the compound, how does the pIC50 (Myeloperoxidase) read?
A: The pIC50 was under 5.00.

Q: How did the pIC50 (Myeloperoxidase) turn out when `c1ccc2c(c1)COc1c3ccccc3nn1-2` was run?
A: The pIC50 was 5.38.
